Screens deposited in PubChem BioAssay by several laboratories.
Only some compounds are listed: those with a hit (about 2% of all), similar ones and a draw of the others.
PLCg1 inh = PLC-gamma1 (human) inhibition, primary screen. purified PLC-gamma1, fluorogenic substrate, fluorescence. inhibition, % at 12.2 µM. 370,000 tested, 0.84% active. AID 720700; in the data active means inhibition above about 9.5%
Target sequence (P19174 whole entry, looked up): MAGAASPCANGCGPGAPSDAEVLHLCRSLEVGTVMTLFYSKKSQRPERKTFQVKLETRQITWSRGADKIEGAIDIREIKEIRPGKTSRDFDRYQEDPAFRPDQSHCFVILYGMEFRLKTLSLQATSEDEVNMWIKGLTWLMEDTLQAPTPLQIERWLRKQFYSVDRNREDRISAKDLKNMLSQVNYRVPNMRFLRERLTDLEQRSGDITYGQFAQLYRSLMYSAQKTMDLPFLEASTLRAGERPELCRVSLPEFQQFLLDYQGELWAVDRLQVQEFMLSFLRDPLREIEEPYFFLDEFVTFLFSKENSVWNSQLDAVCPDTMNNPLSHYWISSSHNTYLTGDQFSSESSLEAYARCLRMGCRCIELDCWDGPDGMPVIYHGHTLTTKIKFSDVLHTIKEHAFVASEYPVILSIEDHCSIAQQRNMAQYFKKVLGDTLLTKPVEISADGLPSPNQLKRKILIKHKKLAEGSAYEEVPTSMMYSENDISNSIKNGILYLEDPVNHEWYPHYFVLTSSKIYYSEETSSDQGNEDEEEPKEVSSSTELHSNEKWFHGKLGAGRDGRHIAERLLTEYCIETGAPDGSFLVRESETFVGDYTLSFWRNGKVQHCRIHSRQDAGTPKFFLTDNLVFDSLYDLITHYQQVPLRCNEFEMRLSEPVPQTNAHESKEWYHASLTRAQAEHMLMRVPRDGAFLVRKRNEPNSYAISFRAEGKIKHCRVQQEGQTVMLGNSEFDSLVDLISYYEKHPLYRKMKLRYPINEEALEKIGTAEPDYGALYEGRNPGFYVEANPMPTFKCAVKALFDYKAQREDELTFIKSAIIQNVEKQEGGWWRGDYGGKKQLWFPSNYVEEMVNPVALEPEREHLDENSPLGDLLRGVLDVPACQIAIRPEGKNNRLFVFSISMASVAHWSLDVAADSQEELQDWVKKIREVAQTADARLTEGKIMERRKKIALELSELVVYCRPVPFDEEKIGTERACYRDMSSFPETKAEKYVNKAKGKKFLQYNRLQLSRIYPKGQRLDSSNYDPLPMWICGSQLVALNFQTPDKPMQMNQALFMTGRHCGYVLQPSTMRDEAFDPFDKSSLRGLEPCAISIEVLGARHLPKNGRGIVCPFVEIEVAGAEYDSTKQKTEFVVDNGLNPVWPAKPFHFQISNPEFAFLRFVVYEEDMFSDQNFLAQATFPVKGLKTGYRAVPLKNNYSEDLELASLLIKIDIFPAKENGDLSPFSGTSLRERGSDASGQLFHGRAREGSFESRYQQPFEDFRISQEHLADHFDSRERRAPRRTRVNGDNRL
PLCb3 inh = blocks human PLC-beta3 enzyme activity. Q01970. AID 720704. inhibition, % at 12.2 µM. 370,000 tested, 0.18% active. Purified PLC-beta3, fluorogenic substrate, fluorescence;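 further: 0% = median of compound wells on plate and 100% = full blocker control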
PvdQ acylase = P. aeruginosa PvdQ acylase inhibition. purified PvdQ acylase, fluorescence plate reader. inhibition, % at 10 µM. 340,000 tested, 0.063% active. AID 488965; in the data active means inhibition above about 30%, passing the limit was not always enough;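 further: 0% = vehicle neutral wells and 100% = reference inhibitor wells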
IMP-1 inh = blocks Pseudomonas aeruginosa IMP-1 metallo-beta-lactamase. AID 1556. 290,000 tested, 0.45% active. inhibition, % at 5.6 µM. purified IMP-1, nitrocefin hydrolysis, epi-absorbance fluorescence;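 active means inhibition above the mean plus 3 SD of all compounds in the same screening run, cut at about 4.5% in these data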;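 further: 0% = IMP-1 with DMSO and 100% = DMSO wells lacking enzyme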
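System: Purified IMP-1 | Read-out basis: Percent enzyme inhibition | Controls: IMP-1 with DMSO as 0%, enzyme-free DMSO as 100% | Replicates: One well per compound | Doses: 5.6 µM nominal single concentration | Detection: Epi-absorbance fluorescence, 480 nm excitation, 530 nm emission | Incubation: 25 °C, 15 min preincubation, 25 min reaction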
VIM-2 inhibitor = blocks Pseudomonas aeruginosa VIM-2 metallo-beta-lactamase; 290,000 tested, 0.89% active; inhibition, % at 5.6 µM; purified VIM-2, nitrocefin hydrolysis, epi-absorbance fluorescence; AID 1527;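 active means inhibition above the mean of all tested compounds plus 3 SD, cutoff set per screening run, cut at about 7.5% in these data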;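 further: red hydrolysis product quenches plate fluorescence so inhibitors raise well fluorescence; 0% = enzyme with DMSO and 100% = DMSO without enzyme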
PLCgamma1 ctr = inhibits human PLC-gamma1 in PLC-beta3 counter-screen | inhibition, % at 12.3 µM | AID 743258 | purified PLC-gamma1, fluorogenic substrate, fluorescence | shares compounds with PLCg1 inh | 3,300 tested, 3.1% active; in the data active means inhibition above about 9.5%
PLCb3 confirm = human PLC-beta3 inhibition, confirmation. 3,300 tested, 1% active. AID 743261. inhibition, % at 12.3 µM. purified PLC-beta3, fluorogenic substrate fluorescence. shares compounds with PLCg1 inh
Numbers without * were called inactive. Unless noted, no stated cut-off is given here; in the data, active means inhibition above about 11%; inactive means the rest.

`COC(=O)[C@H](C(C)C)N(CCc1cn(CC2CCCCC2)nn1)S(=O)(=O)c1ccccc1Br` gave PLCg1 inh 2.5 and PLCb3 inh -1.4.
For O=c1[nH]c(-c2ccccn2)nc(C(F)(F)F)c1Br the results were PLCg1 inh 10.6*, PLCb3 inh 0.7, PvdQ acylase -1.2, IMP-1 inh -4.3, VIM-2 inhibitor -3.3, PLCgamma1 ctr -5.0 and PLCb3 confirm -3.5.
`CCCCc1ccc(N2C(=NC(=O)C3CCCO3)SC3CS(=O)(=O)CC32)cc1` (stereo unspecified) gave PLCg1 inh 9.6*, PLCb3 inh -3.7, PvdQ acylase -14.7, IMP-1 inh -1.0, VIM-2 inhibitor -2.7, PLCgamma1 ctr -3.8 and PLCb3 confirm -1.0.
`CC(C)(C)OC(=O)N1CCC(N[C@@H](Cc2ccccc2)C(=O)NCC(c2ccccc2)c2ccccc2)(C(=O)NC2CCCCC2)CC1` gave PLCg1 inh -0.2 and PLCb3 inh 0.9.
Screening Cc1cc(C)cc(NC(=O)c2cccn2-c2ncc(C(F)(F)F)cc2Cl)c1 returned PLCg1 inh 13.0*, PLCb3 inh 9.2, PvdQ acylase -12.4, IMP-1 inh -2.4, VIM-2 inhibitor -3.2, PLCgamma1 ctr -0.6 and PLCb3 confirm 1.2.
`O=C(Nc1cccnc1)c1ccccc1Oc1ccccc1` gave PLCg1 inh 5.1, PLCb3 inh 10.7*, PvdQ acylase 1.4, IMP-1 inh -2.6, VIM-2 inhibitor -3.2, PLCgamma1 ctr -10.5 and PLCb3 confirm -1.0.
COC(=O)c1ccc(COc2ccccc2/C=N/Nc2cccc(C(=O)O)c2)cc1 was read as PLCg1 inh -5.8, PLCb3 inh -1.0, PvdQ acylase -11.7, IMP-1 inh -4.1 and VIM-2 inhibitor -1.5.
For O=C(NCCc1ccccc1)OCc1cn(Cc2ccc(Cl)cc2)nn1 the results were PLCg1 inh -4.4 and PLCb3 inh -4.0.
`CSc1nc(SCCO)c2sc3nc(-c4ccco4)c4c(c3c2n1)CC(C)(C)OC4` gave PLCg1 inh -42.5, PLCb3 inh -54.1, PvdQ acylase -16.7, IMP-1 inh 3.6 and VIM-2 inhibitor 2.7.
Cc1cc2oc(C(=O)Nc3nonc3C)c(C)c2cc1Cl was read as PLCg1 inh 12.7*, PLCb3 inh -0.7, PvdQ acylase -8.4, IMP-1 inh -1.5, VIM-2 inhibitor -1.6, PLCgamma1 ctr -12.3 and PLCb3 confirm -8.0.
`CN(C)[C@H]1CCN(c2cccc3c2S(=O)(=O)N2CC[C@@H](C2)O3)C1` gave PLCg1 inh 0.9 and PLCb3 inh 0.4.
For CC12CCC(=O)C=C1CCC1C2C(O)CC2(C)C1CCC2(O)C(=O)CO (stereo unspecified) the results were PLCg1 inh 10.9*, PLCb3 inh -2.2, PvdQ acylase 3.5, IMP-1 inh -2.2, VIM-2 inhibitor 0.6, PLCgamma1 ctr -5.9 and PLCb3 confirm 1.1.
`Cc1cccc(-c2cccc3c4c([nH]c23)[C@@H]2C[C@H](N(C)C(=O)Nc3ccccc3)[C@H]([C@H](C)O)CN2CC4)c1` gave PLCg1 inh -43.8 and PLCb3 inh -48.4.
COCCCN1C(=O)[C@H](CC(=O)N2CCCCC2)[C@]2(C(=O)OC)CCCCC=C12 was read as PLCg1 inh 1.6 and PLCb3 inh 1.9.
Cc1cc(C)nc(NC(=O)CSc2nnnn2-c2ccccc2)n1 was read as PLCg1 inh 12.0*, PLCb3 inh 0.7, PvdQ acylase -1.1, IMP-1 inh -2.6, VIM-2 inhibitor -3.7, PLCgamma1 ctr -0.1 and PLCb3 confirm 1.8.
`CC(=O)OC(C(=O)Nc1nccs1)c1ccccc1` (stereo unspecified) gave PLCg1 inh 13.3*, PLCb3 inh -2.4, PvdQ acylase -13.7, IMP-1 inh -3.3, VIM-2 inhibitor -1.4, PLCgamma1 ctr 7.2 and PLCb3 confirm 0.1.
For Clc1ccc(-n2c(Cc3cccs3)nnc2SC/C=C/c2ccccc2)cc1 the results were PLCg1 inh -1.1 and PLCb3 inh -4.6.
For O=C(O)CCSc1nnc(COc2ccc([N+](=O)[O-])cc2)n1-c1ccccc1 the results were PLCg1 inh 10.8*, PLCb3 inh -3.5, PvdQ acylase -9.5, IMP-1 inh -3.8, VIM-2 inhibitor 0.6, PLCgamma1 ctr -0.2 and PLCb3 confirm 2.1.
`O=C(CSc1ccc(Br)c2cccc(Cl)c12)Nc1ccc(S(=O)(=O)Nc2nccs2)cc1` gave PLCg1 inh 11.0*, PLCb3 inh -3.5, PvdQ acylase -1.9, IMP-1 inh -1.8, VIM-2 inhibitor -3.7, PLCgamma1 ctr -6.1 and PLCb3 confirm -9.9.
`CN(CC(=O)NCc1ccccc1)Cc1cccc(F)c1` gave PLCg1 inh 11.5*, PLCb3 inh 4.7, PvdQ acylase -8.9, IMP-1 inh 5.6*, VIM-2 inhibitor -2.2, PLCgamma1 ctr -6.3 and PLCb3 confirm -3.4.
Screening CC(C)C1S/C(=N/N=C/c2cccs2)NC1=O (stereo unspecified) returned PLCg1 inh 12.9*, PLCb3 inh 10.6, PvdQ acylase -9.0, IMP-1 inh -3.6, VIM-2 inhibitor -3.7, PLCgamma1 ctr -2.1 and PLCb3 confirm -3.1.
COc1ccccc1CCNC(=O)COc1cccc2c1OC(C)(C)C2 was read as PLCg1 inh 3.2, PLCb3 inh -7.3 and PvdQ acylase -13.8.
O=C(Nc1ccc(F)cc1F)c1cccn1-c1ncc(C(F)(F)F)cc1Cl was read as PLCg1 inh -1.5, PLCb3 inh 2.7, PvdQ acylase -6.4, IMP-1 inh -2.4 and VIM-2 inhibitor -1.7.
Screening Cn1cc(S(=O)(=O)CC(=O)N2CCc3ccccc32)c2ccccc21 returned PLCg1 inh 17.8*, PLCb3 inh 15.6*, PvdQ acylase 3.6, IMP-1 inh -4.0, VIM-2 inhibitor -4.1, PLCgamma1 ctr 13.1* and PLCb3 confirm 14.7*.
`COc1cc(NC(=O)c2ccccc2)c(C)cc1NC(=O)CSc1nnc(-c2cnccn2)n1-c1ccc(C)cc1` gave PLCg1 inh 0.5 and PLCb3 inh 2.5.
For Cc1nn2c(NCCN3CCOCC3)c3c(nc2c1-c1ccccc1)CCCC3 the results were PLCg1 inh -28.2, PLCb3 inh -50.4, PvdQ acylase -11.5, IMP-1 inh -1.1 and VIM-2 inhibitor -2.4.
Cc1ccc(NC(=O)CSc2nnc(-c3ccc(S(=O)(=O)N4CCCC4)cc3)o2)cc1C was read as PLCg1 inh 11.9*, PLCb3 inh 2.8, PvdQ acylase -7.2, IMP-1 inh -1.3, VIM-2 inhibitor -2.2, PLCgamma1 ctr -5.1 and PLCb3 confirm -4.0.
Screening O=C(CCSc1ccccc1)Nc1nccs1 returned PLCg1 inh 0.5, PLCb3 inh -1.1, PvdQ acylase 9.7, IMP-1 inh -0.8 and VIM-2 inhibitor 0.6.
For O=C(O[C@H]1CC[C@@]23CCCN2C(=O)CCC[C@H]3C1)N1CCCC1 the results were PLCg1 inh 0.5 and PLCb3 inh 1.4.
